Measurements taken from PubChem BioAssay.
Records with an inconclusive call do not appear. The source made the active and inactive calls.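 How the source made its calls, unless noted: active means growth inhibition above 25% in both replicates, a cutoff set 3 SD above the mean; inconclusive means above 25% in only one replicate; inactive means the rest.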

Assays:
[1] = S. cerevisiae growth inhibition in permissive medium (OD615), pilot counter-assay for S. cerevisiae lifespan shortening project, permissive growth control (AID 705); conditions: OD615, 24 h, at 10 µM, active compounds read high
Procedure, shortened: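 Material: engineered DeaD yeast; Compound: one dose 10 µM, DMSO 0.25% final; Detection: absorbance (optical density) at 615 nm; Buffer or medium: permissive raffinose/galactose medium; Timing: 24 h exposure, 30 °C.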

[2] = S. cerevisiae growth inhibition in restrictive medium, OD615, pilot screen, restrictive growth control, yeast lifespan reduction project (AID 706;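 active means growth inhibition above a set limit, 3 SD over mean compound inhibition, in both replicates, cut at about 43% in these data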;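 further: modified DeaD lifespan yeast strain shifted to restrictive glucose medium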); conditions: OD615, 48 h, at 10 µM, active compounds read high
Procedure, shortened: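 Buffer or medium: restrictive glucose medium (CSMM-D); test system: modified S. cerevisiae; doses: single dose of 10 µM compound final, 0.25% DMSO; schedule: 48 h compound exposure at 30 °C; detection: absorbance (optical density) measured at 615 nm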

[3] = doxorubicin toxicity protection in MRP-1 cells – H69AR cells, CellTiter-Glo, duplicate, MRP-1 activator project, pilot screen (AID 807;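 active means viability increase at or above a cutoff of the median across tested compounds plus 3 SD, cut at about 8.5% in these data, passing the limit was not always enough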;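 further: compound pretreatment 18-22 h then 72 h combined with doxorubicin; 0% = doxorubicin alone and 100% = vehicle without doxorubicin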); conditions: H69AR viability with doxorubicin, CellTiter-Glo luminescence; at 10 µM; active compounds read high
[4] = viability of HCT116 without oncogenic beta-catenin – human colon tumor cells, pilot screen (AID 823;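 active means cell viability at or below a set limit in both duplicate runs, the limit being the all-compound median minus 4 SD, cut at about 23% in these data, passing the limit was not always enough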;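 further: 0% = wells killed by 20 µM Hyamine and 100% = untreated DMSO cell wells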); conditions: HCT116 beta-catenin knockout viability, CellTiter-Glo, 60 h; at 10 µM; active compounds read low
[5] = viability of PTEN-null HCT116 cells – cell-based, HCT116 clonal line, CellTiter-Glo, pilot screen (AID 824;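 active means viability at or below 27.92% in each of two runs, the all-compound median minus 4 SD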;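 further: 0% = 20 µM Hyamine control and 100% = vehicle cell control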); conditions: HCT116 PTEN-deleted viability, 60 h, at 10 µM, active compounds read low
[6] = RAM pathway blockade in budding yeast – dse1pr::URA3 reporter, 5-FOA selection, pilot screen (AID 869;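 active means inhibition over a set limit, the all-compound mean plus 3 SD, in both replicate runs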;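 further: 0% = DMSO wells with no growth and 100% = 10 µM 1-NA-PP1 with full growth; RAM network block rescues cells from 5-FOA so hits raise OD615 growth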); conditions: S. cerevisiae dse1pr::URA3 5-FOA growth, OD615, 2 d; at 10 µM; active compounds read high; strain carries analog-sensitive mutant Cbk1 kinase
[7] = RAM signaling pathway blockade in yeast – S. cerevisiae, Pdr1DBD-CYC8 efflux-inhibited sensitized strain, primary screen (AID 1298;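 active means RAM network inhibition above 8.4% in each of two replicates, 3 SD over the compound average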;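 further: 0% = DMSO untreated cells without growth and 100% = 10 µM 1-NA-PP1 full growth; higher means more yeast growth rescued from 5-FOA killing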); conditions: S. cerevisiae cbk1-as DSE1-URA3 strain, 5-FOA growth OD615, 2 d; at 50 µM; active compounds read high

O=C(O)CCC(=O)N1CCc2cc(S(=O)(=O)N3CC=C(c4ccccc4)CC3)ccc21
inactive: growth inhibition [1] 5.99% | growth inhibition [2] 4.92% | viability increase [3] -2.14% | viability [4] 104% | viability [5] 93.9% | inhibition [6] 3.79% | RAM network inhibition [7] 7.9%

CC1(C)CC(=O)c2cc(C(=O)N3CCN(CCO)CC3)c(=O)n(-c3ccc(Cl)cc3)c2C1
inactive: growth inhibition [1] -6.56% | growth inhibition [2] -25.4% | viability increase [3] -0.93% | viability [4] 103% | viability [5] 100% | inhibition [6] 1.81% | RAM network inhibition [7] 3.06%

Nc1nc2n(n1)C(c1ccc(Cl)cc1)CC(c1ccc(F)cc1)N2 (configuration not stated)
inactive: growth inhibition [1] -3.33% | growth inhibition [2] 13% | viability increase [3] 5.31% | viability [4] 92.5% | viability [5] 80.8% | inhibition [6] 0.43% | RAM network inhibition [7] 5.91%

COc1ccc(Nc2nnc(Cc3ccccc3)c(=O)[nH]2)c(OC)c1
inactive: growth inhibition [1] -23.5% | growth inhibition [2] -17.1% | viability increase [3] 0.58% | viability [4] 93.5% | viability [5] 92.7% | inhibition [6] 1.52% | RAM network inhibition [7] 3.16%

CCCn1c(CNS(=O)(=O)c2ccc(C)cc2)nc2ccccc21
inactive: growth inhibition [1] -7.5% | growth inhibition [2] 7.18% | viability increase [3] -2.43% | viability [4] 83.6% | viability [5] 85.2% | inhibition [6] 0.135% | RAM network inhibition [7] 0.52%

CCOc1ccccc1-c1nc(C(N)=O)c2[nH]c(=O)n(-c3ccc(F)cc3)c2n1
inactive: growth inhibition [1] -8.26% | growth inhibition [2] -0.005% | viability increase [3] -4.08% | viability [4] 90.2% | viability [5] 83.9% | inhibition [6] 0.93% | RAM network inhibition [7] -0.71%

COc1ccc(NS(=O)(=O)c2ccc3c(c2)oc(=O)n3C)c(OC)c1
inactive: growth inhibition [1] -16.1% | growth inhibition [2] -28.2% | viability increase [3] 0.13% | viability [4] 104% | viability [5] 91.5% | inhibition [6] 1.07% | RAM network inhibition [7] 9.99%

O=C(NCCCN1CCc2ccccc2C1)C1CCN(c2nnc(-n3cccc3)s2)CC1
inactive: growth inhibition [1] 2.54% | growth inhibition [2] -1.29% | viability increase [3] -3.55% | viability [4] 82.2% | viability [5] 79.4% | inhibition [6] 2.08% | RAM network inhibition [7] 5.45%

COc1ccc(NC(=O)N2CCC(c3ccccc3)C2)c(OC)c1 (configuration not stated)
inactive: growth inhibition [1] -3.06% | growth inhibition [2] 9.96% | viability increase [3] 1.59% | viability [4] 90.9% | viability [5] 90.2% | inhibition [6] 0.67% | RAM network inhibition [7] -1.49%

CC(=O)c1sc2ccccc2c1OC(=O)c1ccco1
inactive: growth inhibition [1] -9.99% | growth inhibition [2] -11.4% | viability increase [3] -4.46% | viability [4] 83% | viability [5] 85.3% | inhibition [6] 0.39% | RAM network inhibition [7] 1.97%

CCNC(=O)CN(Cc1ccccc1)S(=O)(=O)c1ccccc1
inactive: growth inhibition [1] -5.21% | growth inhibition [2] 13.1% | viability increase [3] 0.61% | viability [4] 89.3% | viability [5] 104% | inhibition [6] 0.615% | RAM network inhibition [7] 1.94%

COc1cc(Nc2cc(C)nc3nc(C)nn23)cc(OC)c1OC
inactive: growth inhibition [1] 2.3% | growth inhibition [2] 6.15% | viability increase [3] -1.11% | viability [4] 95.7% | viability [5] 104% | inhibition [6] 0.525% | RAM network inhibition [7] 4.23%

COc1cccc(-c2nn(C)c3sc(C(=O)NCc4ccc5c(c4)OCO5)cc23)c1
inactive: growth inhibition [1] 2.61% | growth inhibition [2] 9.31% | viability increase [3] -2.08% | viability [4] 92.6% | viability [5] 82.7% | inhibition [6] 4.3% | RAM network inhibition [7] 12.7%

COc1ccc(CCNC(=O)CSc2nnnn2-c2ccccc2)cc1
inactive: growth inhibition [1] 2.08% | growth inhibition [2] -9.2% | viability increase [3] -2.24% | viability [4] 94.7% | viability [5] 88.8% | inhibition [6] 1.33% | RAM network inhibition [7] 6.52%

COc1ccccc1N(CC(=O)Nc1c(C)cccc1C)S(C)(=O)=O
inactive: growth inhibition [1] -11.2% | growth inhibition [2] -8.78% | viability increase [3] -1.48% | viability [4] 101% | viability [5] 98.2% | inhibition [6] 0.715% | RAM network inhibition [7] 3.12%

O=C(Nc1nc(-c2ccccn2)cs1)C1COc2ccccc2O1 (configuration not stated)
inactive: viability increase [3] -0.68% | inhibition [6] 0.255% | RAM network inhibition [7] -2.19%
active: growth inhibition [1] 84.5% | growth inhibition [2] 96.9% | viability [4] 10.3% | viability [5] 11.5%

COC1CCCCC1NS(=O)(=O)c1ccc(Cl)cc1 (configuration not stated)
inactive: growth inhibition [1] 1.43% | growth inhibition [2] 2.45% | viability increase [3] -1.67% | viability [4] 93.3% | viability [5] 99.6% | inhibition [6] -0.11% | RAM network inhibition [7] -1.18%

O=C(c1ccco1)N1CCN(S(=O)(=O)c2cccc3nsnc23)CC1
inactive: growth inhibition [1] -10.9% | growth inhibition [2] -21.4% | viability increase [3] -0.16% | viability [4] 99% | viability [5] 99.7% | inhibition [6] 0.6% | RAM network inhibition [7] 5.06%

Nn1c(SCC(=O)Nc2ccc(F)cc2)nnc1-c1ccccn1
inactive: growth inhibition [1] -4.5% | growth inhibition [2] 0.845% | viability increase [3] -0.55% | viability [4] 109% | viability [5] 95.7% | inhibition [6] 1.88% | RAM network inhibition [7] 0.9%

O=C(C1CCN(S(=O)(=O)c2cccc3cccnc23)CC1)N1CCCC1
inactive: growth inhibition [1] 11.8% | growth inhibition [2] 7.97% | viability increase [3] -3.23% | viability [4] 97% | viability [5] 87.9% | inhibition [6] 1.52% | RAM network inhibition [7] 0.06%

Cc1cccc(NC(=O)C2C(C(=O)O)C3C=CC2C32CC2)c1C (configuration not stated)
inactive: growth inhibition [1] -2.43% | growth inhibition [2] -9.19% | viability increase [3] -1.67% | viability [4] 95.2% | viability [5] 93.5% | inhibition [6] 1.42% | RAM network inhibition [7] -0.78%

Cn1cccc1Cc1nnc(SCC(=O)NC2CCCCC2)n1CCc1ccccc1
inactive: growth inhibition [1] 9.32% | growth inhibition [2] 23.6% | viability increase [3] -2.17% | viability [4] 79.6% | viability [5] 81.5% | inhibition [6] 1.58% | RAM network inhibition [7] 8.9%

COc1ccc(C2C(C(=O)Nc3cc(C)on3)c3ccccc3C(=O)N2C)cc1OC (configuration not stated)
inactive: growth inhibition [1] -4.48% | growth inhibition [2] 2.73% | viability increase [3] 0.61% | viability [4] 102% | viability [5] 99.4% | inhibition [6] 1.24% | RAM network inhibition [7] 4.64%

Cc1ccc2oc3c(c(=O)c2c1)C(c1cccs1)N(CCCN(C)C)C3=O (configuration not stated)
inactive: growth inhibition [1] 2.01% | growth inhibition [2] 4.98% | viability increase [3] -2.74% | viability [4] 97.2% | viability [5] 97.8% | inhibition [6] 1.28% | RAM network inhibition [7] -1.13%

COc1ccc(OCC(=O)NC2CC(C)(C)NC(C)(C)C2)cc1
inactive: growth inhibition [1] 4.15% | growth inhibition [2] 2.14% | viability increase [3] 1.31% | viability [4] 103% | viability [5] 105% | inhibition [6] -0.405% | RAM network inhibition [7] 3.43%

COc1ccc(-c2noc(CN3CCN(c4ccccc4)CC3)n2)cc1
inactive: growth inhibition [1] -12.7% | growth inhibition [2] -10.2% | viability increase [3] -1.14% | viability [4] 93.6% | viability [5] 88.4% | inhibition [6] 1% | RAM network inhibition [7] 5.43%

Cn1nnnc1SCC(=O)c1ccco1
inactive: growth inhibition [1] -7.91% | growth inhibition [2] -1% | viability increase [3] -3.23% | viability [4] 103% | viability [5] 105% | inhibition [6] 1.83% | RAM network inhibition [7] -0.17%

COCc1nc(-c2ccc(-c3ccc(OC)cc3)nc2OC)no1
inactive: growth inhibition [1] 11.9% | growth inhibition [2] 3.28% | viability increase [3] -0.98% | viability [4] 71% | viability [5] 72.2% | inhibition [6] 1% | RAM network inhibition [7] 2.1%

CC1(C)CC(=O)C=C(NCCCNC2CCCCC2)C1
inactive: growth inhibition [1] -9.9% | growth inhibition [2] -7.88% | viability increase [3] -2.17% | viability [4] 96.5% | viability [5] 93% | inhibition [6] 0.125% | RAM network inhibition [7] 1.72%

COc1ccc(CCNc2oc(-c3ccc(C)cc3)nc2C#N)cc1OC
inactive: growth inhibition [1] -10.8% | growth inhibition [2] -13.3% | viability increase [3] -0.33% | viability [4] 95.8% | viability [5] 104% | inhibition [6] 0.67% | RAM network inhibition [7] -0.47%

COc1ccc(CN2CCN(c3cccc(C)c3C)CC2)cc1OC
inactive: growth inhibition [1] -8.54% | growth inhibition [2] -1.75% | viability increase [3] -1.96% | viability [4] 51.8% | viability [5] 54% | inhibition [6] 1.5% | RAM network inhibition [7] 1.07%

Cc1cc(Nc2ccc(F)c(Cl)c2)n2nc(C)nc2n1
inactive: growth inhibition [1] 1.03% | growth inhibition [2] 15.8% | viability increase [3] -3.61% | viability [4] 97.2% | viability [5] 92.4% | inhibition [6] 1.94% | RAM network inhibition [7] 0.68%

N#Cc1ccc(N2CCN(C(=O)c3cccc(F)c3)CC2)c(F)c1
inactive: growth inhibition [1] 6.81% | growth inhibition [2] 4.18% | viability increase [3] -2.03% | viability [4] 98.4% | viability [5] 87.8% | inhibition [6] 2.12% | RAM network inhibition [7] 0.57%

Cc1cccc(-c2nnc(-c3ccccc3)o2)c1
inactive: growth inhibition [1] -8.19% | growth inhibition [2] -3.2% | viability increase [3] -5.21% | viability [4] 78% | viability [5] 81.7% | inhibition [6] 1.5% | RAM network inhibition [7] 1.78%

CC(CCCC(C)(C)O)NCCO (configuration not stated)
inactive: growth inhibition [1] -9.36% | growth inhibition [2] -4.3% | viability increase [3] 1.25% | viability [4] 102% | viability [5] 106% | inhibition [6] 2.67% | RAM network inhibition [7] -0.17%

COc1ccc(C)cc1NC(=O)c1cc2c(CO)cnc(C)c2oc1=N
inactive: growth inhibition [1] -16.1% | growth inhibition [2] -10.5% | viability increase [3] -0.06% | viability [4] 97.5% | viability [5] 89.7% | inhibition [6] 1.31% | RAM network inhibition [7] 0.63%
